# Assay results published in the array DNA melting data of Ke et al. (doi:10.1101/2024.01.08.574731).
# How the values were obtained:
# [1] = melting temperature; fluorescence melt of hairpins on a sequencing array, two-state fit, raised by 9.35 °C to match UV melts; conditions: sodium 0.088 M
# Summary of the method: (§1)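 Hairpins were imaged by Cy3 fluorescence on a sequenced MiSeq flow cell with annealed Cy3 and quencher oligos, in 50 mM Na-HEPES pH 8.0, 25 mM NaCl, in 2.5 °C steps up to 60 °C. Bootstrapped two-state fits of normalised signals gave melting temperature and folding enthalpy. Four replicates were combined by inverse variance, and fitted temperatures were raised by 9.35 °C to match UV melts.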
# [2] = folding enthalpy; higher = less favourable; fluorescence melt of hairpins on a sequencing array, two-state fit; conditions: sodium 0.088 M
# Summary of the method: as §1
Sequence,Tm [1],folding enthalpy [2]
GCACGAGGAAACTCGCGC ((.((((....)))).)),54.5 °C,-43.5 kcal/mol
GACTGGGGAAACCCGGTC (((.(((....))).))),54.1 °C,-41.7 kcal/mol
GTAGATGGAAACATCTAC (((((((....))))))),55.5 °C,-41.3 kcal/mol
GTCTTCGAAAGAAGAGAC ((((((....)))..))),36.5 °C,-16.7 kcal/mol
GCCGAATCGAAAGATGGC (((..(((....)))))),46.2 °C,-26.3 kcal/mol
GGATGTCGAAAGACTCC (((.(((....)))))),51.8 °C,-25.3 kcal/mol
GGCCAAGAAATTGGCC ((((((....)))))),64.4 °C,-40.1 kcal/mol
GCAGTCGAAAGACCCTGC ((((((....)))..))),33 °C,-17.3 kcal/mol
GTTAGAGGAAACCCTAAC (((((.(....).))))),31.9 °C,-17.9 kcal/mol
GCAGTGCGAAAGCAGTGC (((.(((....))).))),66.4 °C,-37.9 kcal/mol
GCTACCGAAAGGTACAGC ((((((....)))..))),42.5 °C,-13.6 kcal/mol
GCACAGCGAAAGCTTGGC ((..(((....)))..)),47.5 °C,-15.4 kcal/mol
GGGATCGAAAGATCCCCC ((((((....)))..))),68.2 °C,-10.2 kcal/mol
GGGGACGGAAACACCCCC ((((..(....)..)))),34.8 °C,-22.6 kcal/mol
GATCGCCCCCGCGATC ((((((....)))))),66.8 °C,-37.6 kcal/mol
GCTTGCGGAAACGCAGGC ((.((((....)))).)),62.8 °C,-35.1 kcal/mol
GTACCCGGAAACGAGTAC ((((.((....)).)))),41.1 °C,-25.8 kcal/mol
GATCAACATTTGATC ((((((...)))))),38.2 °C,-31.1 kcal/mol
GATGACGAAAGTCTATC ((((((....))).))),39 °C,-16.4 kcal/mol
GTTGGGCGAAAGCCGAAC (((.(((....))).))),53.2 °C,-19.5 kcal/mol
GGGTTTGGAAACAAATCC ((.((((....)))).)),47.4 °C,-39.6 kcal/mol
GGCTCTGGAAACAGAACC ((.((((....)))).)),42.3 °C,-35.1 kcal/mol
GTCGAGGGAAACCTTGAC (((.(((....))).))),48.7 °C,-38.5 kcal/mol

Sequence,Tm [1],folding enthalpy [2]
GCTGAGCGAAAGCTGCGC ((..(((....)))..)),54.7 °C,-19 kcal/mol
GATTCACGAAAGTGCATC (((.(((....))).))),40.2 °C,-26.4 kcal/mol
GCCATTGGAAACAGTGGC ((((.((....)).)))),50.7 °C,-45.3 kcal/mol
GACCGGGCGAAAGCCGTC (((..(((....)))))),40.4 °C,-10.3 kcal/mol
GGCGTAGGAAACTACGTC (.(((((....))))).),52.4 °C,-34.7 kcal/mol
GGGAATCGAAAGATCCC (((.(((....)))))),49.7 °C,-24.6 kcal/mol
GTCTTACGAAAGTAGGAC (((.(((....))).))),48.9 °C,-28.2 kcal/mol
GATCCCGCCTGGGATC ((((((....)))))),64.9 °C,-39.1 kcal/mol
GTAAAACGAAAGTTGTAC (((.(((....))).))),35.3 °C,-20.4 kcal/mol
CGAATCGGAAACGAATCG (((.(((....))).))),44.7 °C,-37.4 kcal/mol
GCACCCGAAAGGGTTGC ((((((....))).))),63.3 °C,-22.5 kcal/mol
GTAGCGGGAAACCGCTGC (.(((((....))))).),59.7 °C,-17.3 kcal/mol
GCGGTGCGAAAGCCGCGC (((..((....))..))),68.9 °C,-27.7 kcal/mol
GACACTGAAAAGTGTC ((((((....)))))),58.6 °C,-34.5 kcal/mol
GTCATAGGAAACTACGAC (((.(((....))).))),30.8 °C,-16.5 kcal/mol
GATCCTTACAAGGATC ((((((....)))))),54.2 °C,-38.1 kcal/mol
GATTGAGAAATCAATC ((((((....)))))),45.5 °C,-25.9 kcal/mol
GATCAGTCGCTGATC ((((((...)))))),49.8 °C,-29.6 kcal/mol
GTACGGTCGAAAGACTAC (((..(((....)))))),26.8 °C,-10.6 kcal/mol
GTTTCGGAAACGAAAC ((((((....)))))),56.9 °C,-35.9 kcal/mol
GTGTAGGGAAACTTACAC (((((.(....).))))),42 °C,-21.3 kcal/mol
GCCTTAGGAAACTAAGAC (.(((((....))))).),30.1 °C,-13.8 kcal/mol
GATACCGAAAGGTAATC ((((((....))).))),39 °C,-18.9 kcal/mol
